Laboratory results from ChEMBL document CHEMBL1124849, “Synthesis, antitumor activity, and antiviral activity of 3-substituted 3-deazacytidines and 3-substituted 3-deazauridines” (J Med Chem, 1990).
pIC50: −log10 of the molar value. Converted amounts (≈) assume the structure as drawn.

How the values were obtained:
[1] = The minimum cytotoxic concentration (MCC) reducing cell viability on WISH cells; format: cell-based; details: human
In short: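 Uninfected WISH cell monolayers, grown 18–24 h, were given serial 2-fold drug dilutions (cells + medium + drug) and incubated at 33 °C for 72 h. Cells were examined microscopically.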

[2] = test system: L1210; test: In vitro inhibition of L1210 leukemia cell growth; format: functional; details: Mus musculus, read-out: ID50 (the source's name)
[3] = test system: Mus musculus; test: Compound (100 mg/kg) was tested against intraperitoneally implanted P388 leukemia in mice; format: functional
In short: (§1)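 CD2F1 mice, groups of six, inoculated ip with 10⁶ P388 leukemia cells; ip treatment started 24 h after inoculation, once daily for 5 days. Read-out is %T/C = (mean survival time of treated mice in days / mean survival time of controls) × 100, with ≥120 taken as moderate activity.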

[4] = test system: Mus musculus; test: Compound (200 mg/kg) was tested against intraperitoneally implanted P388 leukemia in mice; format: functional; in short: as §1
[5] = test system: Mus musculus; test: Compound (400 mg/kg) was tested against intraperitoneally implanted P388 leukemia in mice; format: functional; in short: as §1
[6] = test system: Mus musculus; test: Compound (50 mg/kg) was tested against intraperitoneally implanted P388 leukemia in mice; format: functional; in short: as §1
[7] = test system: Mus musculus; test: Compound (600 mg/kg) was tested against intraperitoneally implanted P388 leukemia in mice; format: functional; in short: as §1
[8] = species on record: Mus musculus; test: Mean weight change (day 5 wt minus day 1 wt) of the treated mice to the mean weight change of the control mice in grams; format: functional
In short: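 CD2F1 mice given 10⁶ P388 cells ip, then ip treatment once daily for 5 days starting at 24 h. Toxicity is the mean weight change (day 5 minus day 1) of treated mice minus that of control mice, in grams.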

[9] = test system: Enterovirus; test: The minimum inhibitory concentration (MIC) required to inhibit rhinovirus type 34 induced cytopathic effect (CPE) on WISH cells; format: functional
In short: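 WISH cells grown 18–24 h to monolayers. Serial 2-fold drug dilutions applied, then 320 CCID50 of rhinovirus type 34 added; sealed plates incubated 72 h at 33 °C. Cell, virus and toxicity controls included.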

[10] = (§2) The antiviral index is defined as MCC/MIC; format: ADME; details: read-out: Antiviral index
In short: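 Rhinovirus type 34 on WISH cell monolayers grown 18–24 h. Serial 2-fold drug dilutions were added with 320 CCID50 of virus and incubated at 33 °C for 72 h. CPE was scored microscopically on a 0–4 scale. […] AI = MCC/MIC.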

[11] = as §2; format: functional

| SMILES | MCC [1] | pIC50 [2] | MIC [9] | Antiviral index [11] | other results |
| --- | --- | --- | --- | --- | --- |
| O=c1c(Br)c(O)ccn1C1O[C@H](CO)[C@@H](O)[C@H]1O (some centres not stated) | > 1000 µg/mL | – | – | – | – |
| Nc1ccn(C2O[C@H](CO)[C@@H](O)[C@H]2O)c(=O)c1F (some centres not stated) | 400 µg/mL | 4.93 | 1.3 µg/mL (≈ 5 µM) | – | T/C [3]: 149; T/C [4]: 158; T/C [5]: 177; T/C [6]: 133; T/C [7]: 185; Weight change [8]: -3.4 (not active) [middle of 5 runs]; selectivity ratio [10]: 308 |
| Nc1ccn(C2O[C@H](CO)[C@@H](O)[C@H]2O)c(=O)c1Br (some centres not stated) | 800 µg/mL | < 4.51 | 173 µg/mL (≈ 540 µM) | 4.6 | – |
| Nc1ccn(C2O[C@H](CO)[C@@H](O)[C@H]2O)c(=O)c1[N+](=O)[O-] (some centres not stated) | > 1000 µg/mL | – | – | – | – |
| Nc1ccn(C2O[C@H](CO)[C@@H](O)[C@H]2O)c(=O)c1Cl (some centres not stated) | 400 µg/mL | < 4.44 | 53.7 µg/mL (≈ 194 µM) | 7.5 | – |
| Nc1cc(=O)n(C2O[C@H](CO)[C@@H](O)[C@H]2O)cc1F (some centres not stated) | 800 µg/mL | – | – | – | – |
| Nc1c(F)cn(C2O[C@H](CO)[C@@H](O)[C@H]2O)c(=O)c1F (some centres not stated) | 400 µg/mL | < 4.44 | 28.3 µg/mL (≈ 102 µM) | 14.1 | – |
| Nc1ccn([C@@H]2O[C@H](CO)[C@@H](O)[C@H]2O)c(=O)c1 | 400 µg/mL | 4.54 | 3.2 µg/mL (≈ 13.2 µM) | 125 | – |
| O=c1c([N+](=O)[O-])c(O)ccn1C1O[C@H](CO)[C@@H](O)[C@H]1O (some centres not stated) | 400 µg/mL | – | – | – | – |
| O=c1c(Cl)c(O)ccn1C1O[C@H](CO)[C@@H](O)[C@H]1O (some centres not stated) | > 1000 µg/mL | – | – | – | – |
| O=c1cc(O)ccn1[C@@H]1O[C@H](CO)[C@@H](O)[C@H]1O | 400 µg/mL | – | – | – | – |
